A short description of data set [1]: Cytotoxicity against human HL-7702 cells assessed as growth inhibition after 72 hrs by CCK8 assay. In kind it is toxicity, cell-based, L02. Conditions: for IC50 at 72 h: human, HL-7702 cells. In short, it runs like this: (§1)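 Exponentially growing cells were trypsinized and seeded at 2 × 10^4 cells/mL (100 µL/well). After 24 h, medium was replaced with compound at 0.5–256 µM (twofold steps). Plates were incubated 72 h at 37 °C, 5% CO2, then with CCK-8 for 4 h. A450 was read. Three independent runs; IC50 given as mean and SD.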

The nature of data set [2]: Cytotoxicity against human MCF7 cells assessed as growth inhibition after 72 hrs by CCK8 assay. In kind it is functional, cell-based. In short, it runs like this:
as §1

A short description of data set [3]: Cytotoxicity against human TE1 cells assessed as growth inhibition after 72 hrs by CCK8 assay. In kind it is functional, cell-based, TE-1. In short, it runs like this:
as §1

The nature of data set [4]: Cytotoxicity against human MGC803 cells assessed as growth inhibition after 72 hrs by CCK8 assay. In kind it is functional, cell-based, MGC-803. In short, it runs like this: as §1
(In general: Formazan colour is commonly taken as a measure of viable cells.)

Data set [5] can be described thus: Cytotoxicity against human SW780 cells assessed as growth inhibition after 72 hrs by CCK8 assay. In kind it is functional, cell-based. In a few lines: as §1
Data set [6] can be described thus: Cytotoxicity against human GES-1 cells assessed as growth inhibition after 72 hrs by CCK8 assay. In kind it is toxicity, cell-based, GES1. Conditions: for IC50 at 72 h: human, GES-1 cells. In short, it runs like this:
as §1

The mark [7] stands for this setting: Homo sapiens, MCF7, 72 h, read-out: IC50.
Where [8] appears, read: Homo sapiens, TE-1, 72 h, read-out: IC50.
Where [9] appears, read: Homo sapiens, MGC-803, 72 h, read-out: IC50.
The mark [10] stands for this setting: Homo sapiens, SW780, 72 h, read-out: IC50.

Take `O=C1C(=O)N(Cc2cn(CC(=O)N3CCNCC3)nn2)c2c(Cl)ccc(Cl)c21`: the IC50 entry in data set [1] (l02), in data set [2] (mcf7), in data set [3] (te-1), in data set [4] (mgc-803), in data set [5] (sw780) and in data set [6] (ges1) was “Nd(Insoluble)” in each case.

With `CC(C)(C)OC(=O)N1CCN(C(=O)Cn2cc(CN3C(=O)C(=O)c4c(Cl)ccc(Cl)c43)nn2)CC1`, the IC50 at 72 h in data set [1] stood at 42 µM; in data set [6] it was 84.2 µM. Also, the IC50 was 46.9 µM in data set [2] (setting [7]), 39.2 µM in data set [3] (setting [8]), 22 µM in data set [4] (setting [9]) and above 128 µM in data set [5] (setting [10]).

For `O=C1C(=O)N(Cc2cn(CC(=O)N3CCOCC3)nn2)c2c(Cl)ccc(Cl)c21`, the IC50 at 72 h in data set [1] and in data set [6] was above 128 µM in each case. The IC50 in data set [2] (setting [7]) came to 146 µM; in data set [3] (setting [8]), 119 µM; in data set [4] (setting [9]) it was 51.7 µM; in data set [5] (setting [10]), 113 µM.

Turning to `O=C(Cn1cc(CN2C(=O)C(=O)c3c(Cl)ccc(Cl)c32)nn1)NC1CCCCC1`, the IC50 at 72 h in data set [1] turned out to be 83.9 µM; in data set [6], 47.4 µM. The IC50 in data set [2] (setting [7]) was 51.8 µM; in data set [3] (setting [8]) it was 25.2 µM; in data set [4] (setting [9]), 17.4 µM; in data set [5] (setting [10]) it was 93.3 µM.

For orientation: IC50 means the point on the concentration scale where inhibition reaches its midpoint.

Values taken from ChEMBL document CHEMBL3875153, “Design and synthesis of isatin/triazole conjugates that induce apoptosis and inhibit migration of MGC-803 cells” (Eur J Med Chem, 2016).
